Test results as given in ChEMBL document CHEMBL1123812, “Pyrroloisoquinoline antidepressants. 2. In-depth exploration of structure-activity relationships” (J Med Chem, 1987).
The source made the active and inactive calls.

Key:
Mus musculus [1] = species on record: Mus musculus; assay: Antagonism of tetrabenazine (TBZ)-induced depression in mice measured for ptosis; type: functional
In short: (§1)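 Nonfasted male Swiss Webster mice, 18–24 g, ten per dose level and in saline controls. Test compound given ip 30 min before tetrabenazine 32 mg/kg ip; dose expressed as free base. Motor activity and ptosis scored. Control response ≤90% corrected by Abbott's formula.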

Mus musculus [2] = species on record: Mus musculus; assay: Antagonism of tetrabenazine (TBZ)-induced depression measured in mice by motor activity; type: functional; in short: as §1
Mus musculus [3] = species on record: Mus musculus; assay: Gross behavioral effects ascertained in mice; S indicates significant stimulant properties.; type: functional, organism-based
In short: (§2)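 Male Swiss Webster mice, 18–24 g, three per dose, given ip doses of 1, 3, 10, 30, 100 and 300 mg/kg. Observed for gross behavior and held for 4 days. Scored as weak (W), stimulant (S), depressant (D) or convulsant (C).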

[4] = biological target: Sodium-dependent dopamine transporter (Rattus norvegicus, UniProt P23977); assay: Inhibition of the uptake of tritiated dopamine (DA) in rat synaptosomes; type: subcellular, Brain
[5] = biological target: Norepinephrine transporter (Rattus norvegicus, UniProt Q9WTR4); assay: Inhibition of uptake of tritiated norepinephrine (NE) in rat synaptosomes; type: subcellular, Brain
[6] = biological target: T1, Adrenergic receptor alpha-1 (Rattus norvegicus, UniProt P15823+P23944+P43140); assay: Binding affinity towards alpha-1 adrenergic receptor; type: protein assay
T1 sequence (P15823 whole entry): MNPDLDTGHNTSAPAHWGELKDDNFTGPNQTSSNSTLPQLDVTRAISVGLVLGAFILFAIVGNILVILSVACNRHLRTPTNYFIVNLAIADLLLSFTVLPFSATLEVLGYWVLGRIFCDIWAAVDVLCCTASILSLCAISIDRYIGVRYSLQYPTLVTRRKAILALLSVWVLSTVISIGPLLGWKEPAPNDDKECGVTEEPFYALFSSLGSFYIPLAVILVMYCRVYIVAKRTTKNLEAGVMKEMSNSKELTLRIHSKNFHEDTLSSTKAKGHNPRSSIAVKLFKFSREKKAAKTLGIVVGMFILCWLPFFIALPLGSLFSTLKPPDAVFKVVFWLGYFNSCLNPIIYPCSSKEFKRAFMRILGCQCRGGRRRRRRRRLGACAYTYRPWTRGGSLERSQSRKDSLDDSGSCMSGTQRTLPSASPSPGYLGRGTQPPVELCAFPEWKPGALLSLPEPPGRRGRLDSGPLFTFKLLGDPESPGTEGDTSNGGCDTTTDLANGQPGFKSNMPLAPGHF
T1 sequence (P23944 whole entry): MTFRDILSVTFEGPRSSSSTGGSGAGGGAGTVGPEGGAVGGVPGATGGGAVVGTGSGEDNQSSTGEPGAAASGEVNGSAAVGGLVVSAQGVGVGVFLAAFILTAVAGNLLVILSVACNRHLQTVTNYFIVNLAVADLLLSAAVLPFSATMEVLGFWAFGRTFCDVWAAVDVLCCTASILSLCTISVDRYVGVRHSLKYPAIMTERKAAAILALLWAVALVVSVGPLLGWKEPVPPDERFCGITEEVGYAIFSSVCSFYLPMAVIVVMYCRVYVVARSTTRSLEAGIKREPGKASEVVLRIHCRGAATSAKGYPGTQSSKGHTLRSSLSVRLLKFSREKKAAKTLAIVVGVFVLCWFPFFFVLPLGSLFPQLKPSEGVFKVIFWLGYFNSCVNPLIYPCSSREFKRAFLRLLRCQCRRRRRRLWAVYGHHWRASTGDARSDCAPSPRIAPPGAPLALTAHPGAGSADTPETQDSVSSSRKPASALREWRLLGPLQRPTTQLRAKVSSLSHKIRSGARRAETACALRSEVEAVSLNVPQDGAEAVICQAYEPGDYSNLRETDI
T1 sequence (P43140 whole entry): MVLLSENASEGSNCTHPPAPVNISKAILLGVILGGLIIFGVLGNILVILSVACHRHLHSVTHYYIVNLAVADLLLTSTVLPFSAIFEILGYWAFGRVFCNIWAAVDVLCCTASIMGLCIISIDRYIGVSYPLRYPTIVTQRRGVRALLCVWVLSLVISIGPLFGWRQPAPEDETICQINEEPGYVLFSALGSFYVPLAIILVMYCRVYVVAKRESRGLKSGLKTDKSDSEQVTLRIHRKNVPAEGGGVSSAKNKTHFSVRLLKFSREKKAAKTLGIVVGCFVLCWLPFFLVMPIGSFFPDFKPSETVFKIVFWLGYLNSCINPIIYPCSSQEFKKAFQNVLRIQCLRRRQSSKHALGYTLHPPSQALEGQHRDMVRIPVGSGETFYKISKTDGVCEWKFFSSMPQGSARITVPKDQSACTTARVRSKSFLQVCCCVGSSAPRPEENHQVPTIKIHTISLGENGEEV

Mus musculus [7] = species on record: Mus musculus; assay: Gross behavioral effects ascertained in mice; W indicates weak stimulant or depressant activity of little significance.; type: functional, organism-based; in short: as §2
Rattus norvegicus = species on record: Rattus norvegicus; assay: Ability to inhibit the uptake of tritiated norepinephrine (NE) at 0.1 uM concentration; type: functional
In short: (§3)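 Male Wistar rat brain synaptosomes (P2 fraction): hypothalamus for NE, striatum for DA, cerebral cortex for 5-HT. Buffer is Tris- or HEPES-buffered salt medium with glucose, ascorbate and nialamide, pH 7.4 at 37 °C. Preincubated 10 min at 37 °C with compound. Uptake started with [3H]NE 100–300 nM, [3H]DA 50–300 nM or [3H]5-HT 100–200 nM, incubated 3 min (DA) or 6–10 min (NE, 5-HT). Blanks held on ice. Filtered, counted by scintillation.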

[8] = biological target: Sodium-dependent serotonin transporter (Rattus norvegicus) (UniProt P31652); assay: Inhibition of tritiated serotonin(5-HT) uptake at 0.1 uM concentration; type: functional; in short: as §3
[9] = biological target: Sodium-dependent dopamine transporter (Rattus norvegicus) (UniProt P23977); assay: Inhibition of tritiated dopamine (DA) uptake at 0.1 uM concentration; type: functional; in short: as §3
[10] = biological target: Norepinephrine transporter (Rattus norvegicus) (UniProt Q9WTR4); assay: Ability to inhibit the uptake of [3H]norepinephrine (NE) 0.1 uM concentration at rat brain synaptosomes; type: functional, subcellular; in short: as §3
[11] = biological target: Sodium-dependent serotonin transporter (Rattus norvegicus) (UniProt P31652); assay: Ability to inhibit the uptake of [3H]- serotonin(5-HT) 0.1 uM concentration at rat brain synaptosomes; type: functional, subcellular; in short: as §3
[12] = biological target: Sodium-dependent dopamine transporter (Rattus norvegicus) (UniProt P23977); assay: Ability to inhibit the uptake of [3H]dopamine (DA) 0.1 uM concentration at rat brain synaptosomes; type: functional, subcellular; in short: as §3
[13] = biological target: D(2) dopamine receptor (Rattus norvegicus) (UniProt P61169); assay: Binding affinity towards dopamine receptor D2 at 1.0 uM concentration
In short: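 Rat brain crude synaptic membranes in 20 mM NaHEPES pH 7.5. Ligands: α1 cortex […] 0.4 nM, nonspecific with (-)-NE 100 μM, 30 min at 25 °C. […] D2 striatum [3H]spiperone 0.05 nM with (+)-butaclamol 1 μM, 45 min at 37 °C. S1 cortex [3H]5-HT 1 nM plus glutathione and MgCl2, with 5-HT 10 μM, 20 min at 37 °C. […] Samples filtered on GF/B and counted.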

Mus musculus [14] = assay: Ability to antagonise intraperitoneal dose; inactive (<10% antagonism) at 30 mg/kg is represented as I-30.; type: functional, organism-based; parameters: dose 30 mg/kg; in short: as §1

Sequence of Norepinephrine transporter (Q9WTR4 whole entry): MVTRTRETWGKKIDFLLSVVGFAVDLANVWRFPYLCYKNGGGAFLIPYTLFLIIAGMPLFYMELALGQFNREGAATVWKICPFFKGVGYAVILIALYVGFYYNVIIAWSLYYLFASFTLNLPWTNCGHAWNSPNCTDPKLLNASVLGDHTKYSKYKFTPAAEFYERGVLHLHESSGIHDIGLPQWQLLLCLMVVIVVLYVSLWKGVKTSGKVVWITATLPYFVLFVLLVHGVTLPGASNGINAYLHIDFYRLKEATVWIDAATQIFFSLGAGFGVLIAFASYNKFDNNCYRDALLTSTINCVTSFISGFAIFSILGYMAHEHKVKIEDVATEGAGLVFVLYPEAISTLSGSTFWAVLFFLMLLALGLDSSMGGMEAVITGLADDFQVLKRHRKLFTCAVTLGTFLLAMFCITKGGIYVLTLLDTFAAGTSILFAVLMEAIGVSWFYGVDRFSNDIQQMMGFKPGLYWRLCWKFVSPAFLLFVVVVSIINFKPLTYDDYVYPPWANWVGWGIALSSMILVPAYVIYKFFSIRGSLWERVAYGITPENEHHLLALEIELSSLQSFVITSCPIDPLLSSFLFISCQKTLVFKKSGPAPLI
Sequence of Norepinephrine transporter (Rattus norvegicus) (Q9WTR4 as listed by the source): as the sequence (Q9WTR4 whole entry) above
Sequence of Sodium-dependent serotonin transporter (Rattus norvegicus) (P31652 whole entry): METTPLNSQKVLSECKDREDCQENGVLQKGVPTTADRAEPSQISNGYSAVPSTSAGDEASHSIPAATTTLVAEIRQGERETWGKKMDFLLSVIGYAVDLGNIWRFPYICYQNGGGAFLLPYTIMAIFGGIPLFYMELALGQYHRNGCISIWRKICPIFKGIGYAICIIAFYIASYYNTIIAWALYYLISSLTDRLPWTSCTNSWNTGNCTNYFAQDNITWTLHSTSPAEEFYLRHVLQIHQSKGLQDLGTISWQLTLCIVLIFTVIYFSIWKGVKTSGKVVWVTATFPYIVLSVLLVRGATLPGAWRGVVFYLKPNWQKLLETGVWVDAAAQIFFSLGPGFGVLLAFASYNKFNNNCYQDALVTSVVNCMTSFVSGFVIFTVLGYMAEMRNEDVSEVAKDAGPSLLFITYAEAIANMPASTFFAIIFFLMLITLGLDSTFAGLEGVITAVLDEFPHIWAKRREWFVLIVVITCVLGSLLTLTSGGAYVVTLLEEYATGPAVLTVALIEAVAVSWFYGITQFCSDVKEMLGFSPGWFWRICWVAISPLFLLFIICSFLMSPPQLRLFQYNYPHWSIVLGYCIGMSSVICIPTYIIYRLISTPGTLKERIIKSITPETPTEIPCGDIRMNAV
Sequence of Sodium-dependent dopamine transporter (P23977 whole entry): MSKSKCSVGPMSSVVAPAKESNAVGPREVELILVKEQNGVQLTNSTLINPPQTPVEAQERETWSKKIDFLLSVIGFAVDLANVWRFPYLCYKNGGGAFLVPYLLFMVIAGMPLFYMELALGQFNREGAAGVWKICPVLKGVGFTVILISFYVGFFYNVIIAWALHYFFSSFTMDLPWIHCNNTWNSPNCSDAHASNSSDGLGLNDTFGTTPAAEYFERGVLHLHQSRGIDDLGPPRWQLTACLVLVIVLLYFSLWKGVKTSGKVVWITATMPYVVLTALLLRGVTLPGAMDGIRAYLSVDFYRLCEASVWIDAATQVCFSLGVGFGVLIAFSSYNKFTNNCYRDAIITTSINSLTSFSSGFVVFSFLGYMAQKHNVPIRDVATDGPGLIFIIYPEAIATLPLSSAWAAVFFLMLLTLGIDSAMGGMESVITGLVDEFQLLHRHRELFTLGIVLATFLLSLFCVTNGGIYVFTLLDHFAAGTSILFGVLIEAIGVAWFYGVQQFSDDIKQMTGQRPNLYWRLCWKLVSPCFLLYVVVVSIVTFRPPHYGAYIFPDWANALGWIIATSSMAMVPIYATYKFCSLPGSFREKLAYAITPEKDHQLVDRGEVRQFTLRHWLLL
Sequence of Sodium-dependent dopamine transporter (Rattus norvegicus) (P23977 whole entry): as above
Sequence of D(2) dopamine receptor (Rattus norvegicus) (P61169 whole entry): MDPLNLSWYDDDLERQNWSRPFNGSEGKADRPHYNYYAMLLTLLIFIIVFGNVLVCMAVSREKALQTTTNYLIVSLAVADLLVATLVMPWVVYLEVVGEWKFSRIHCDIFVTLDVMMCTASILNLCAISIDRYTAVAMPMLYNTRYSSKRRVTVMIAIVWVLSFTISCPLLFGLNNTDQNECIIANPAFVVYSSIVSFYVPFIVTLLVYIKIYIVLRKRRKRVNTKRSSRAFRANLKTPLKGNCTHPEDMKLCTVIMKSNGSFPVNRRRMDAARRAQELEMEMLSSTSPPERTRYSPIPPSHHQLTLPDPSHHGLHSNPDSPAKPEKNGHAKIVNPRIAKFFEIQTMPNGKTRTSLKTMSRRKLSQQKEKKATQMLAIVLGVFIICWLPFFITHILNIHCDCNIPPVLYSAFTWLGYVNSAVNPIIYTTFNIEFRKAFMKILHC

| Compound | Ki [4] [nM] | Ki [5] [nM] | inhibition [9] [%] | ED50 (Mus musculus [1]; Mus musculus, read-out: ED50) [mg/kg] | ED50 (Mus musculus [2]; Mus musculus, read-out: ED50) [mg/kg] | further results |
| --- | --- | --- | --- | --- | --- | --- |
| Br.c1ccc([C@H]2CN3CCC[C@H]3c3[nH]c4ccccc4c32)cc1 | 2.9 | 2.3 |  | 0.3 | 1.07 | behavior (Mus musculus [3]): Significant stimulant |
| Br.c1ccc([C@H]2CN3CCC[C@H]3c3ccsc32)cc1 | 5.2 | 1.4 |  | 0.79 | 5 | behavior (Mus musculus [3]): Significant stimulant |
| C#Cc1ccc([C@@H]2CN3CCC[C@@H]3c3ccccc32)cc1 |  |  |  | ~0.5 | ~0.5 | behavior (Mus musculus [3]): Significant stimulant |
| Br.Clc1cccc2c1[C@H](c1ccccc1)CN1CCC[C@@H]21 |  |  | 6 | > 3 | > 3 | Inhibition (Rattus norvegicus): 3%; inhibition [8]: 0% |
| Br.c1ccc([C@@H]2CN3CCCCC[C@H]3c3ccccc32)cc1 |  |  | 19 | ~40 | ~40 | behavior (Mus musculus [7]): Weak; inhibition [10]: 13%; inhibition [11]: 6% |
| COc1cccc2c1[C@H](c1ccccc1)CN1CCC[C@@H]21 |  |  | 0 | 13.9 | 20.7 | behavior (Mus musculus [7]): Weak; Inhibition (Rattus norvegicus): 5%; inhibition [8]: 31% |
| Br.FC(F)(F)c1ccccc1[C@@H]1CN2CCC[C@@H]2c2ccccc21 |  |  |  | > 3 | > 3 | inhibition [12]: 14%; inhibition [10]: 42%; inhibition [11]: 2% |
| Br.C[C@]1(c2ccccc2)CN2CCC[C@H]2c2ccccc21 | 7.4 | 1.25 |  | 0.44 | 27.2 | behavior (Mus musculus [3]): Significant stimulant |
| Clc1cccc2c1[C@H]1CCCN1C[C@H]2c1ccccc1 |  |  | 45 |  |  | Inhibition (Rattus norvegicus): 4%; inhibition [8]: 22% |
| COc1cc2c(cc1OC)[C@H]1CCCN1C[C@H]2c1ccccc1 | 15 | 53.7 |  | 3.8 | 15.1 | inhibition [13]: 6%; behavior (Mus musculus [3]): Stimulant |
| Clc1cccc([C@@H]2CN3CCC[C@H]3c3ccccc32)c1 |  | 100 | 67 |  |  | inhibition [8]: 11% |
| N#Cc1ccccc1[C@@H]1CN2CCC[C@@H]2c2ccccc21 |  |  |  | > 3 | > 3 | inhibition [12]: 33%; inhibition [10]: 71%; inhibition [11]: 6% |
| C[C@H]1[C@H](c2ccccc2)c2ccccc2[C@@H]2CCCN21 |  |  |  | 3.3 | ~30 | behavior (Mus musculus [7]): Weak; inhibition [12]: 17%; inhibition [10]: 62%; inhibition [11]: 15% |
| O=C(O)c1ccccc1[C@@H]1CN2CCC[C@H]2c2ccccc21 |  |  |  |  |  | inhibition [12]: 5%; inhibition [10]: 1%; inhibition [11]: 1% |
| Br.CCCCc1ccc([C@@H]2CN3CCC[C@H]3c3ccccc32)cc1 |  |  |  |  | > 30 | behavior (Mus musculus [7]): Weak; inhibition [12]: 5%; inhibition [10]: 13%; inhibition [11]: 3% |

Continued, in another order:

| Ki [4] [nM] | Ki [5] [nM] | inhibition [9] [%] | Compound | ED50 (Mus musculus [1]; Mus musculus, read-out: ED50) [mg/kg] | ED50 (Mus musculus [2]; Mus musculus, read-out: ED50) [mg/kg] | further results |
| --- | --- | --- | --- | --- | --- | --- |
| 1340 |  |  | c1ccc([C@@H]2CN3CCC[C@@H]3c3ccccc32)cc1 (stereo in doubt; (-)-7b) |  |  | ED50 (Mus musculus [1]): 8.3 mg/kg; ED50 (Mus musculus [2]): >30 mg/kg; Ki [6]: 262 nM |
| 4.4 |  |  | c1ccc([C@@H]2CN3CCC[C@@H]3c3ccccc32)cc1 (stereo in doubt; (+)-7b) |  |  | ED50 (Mus musculus [1]): 0.05 mg/kg; ED50 (Mus musculus [2]): 0.59 mg/kg; Ki [6]: 83 nM |
|  |  | 43 | Fc1ccc([C@@H]2CN3CCC[C@H]3c3ccccc32)cc1 | > 10 | > 60 | behavior (Mus musculus [7]): Weak; Inhibition (Rattus norvegicus): 61%; inhibition [8]: 3% |
|  |  | 26 | Br.Oc1ccc([C@@H]2CN3CCC[C@H]3c3ccccc32)cc1 | 2 |  | inhibition [13]: 59%; ED50 (Mus musculus [14]): inactive; behavior (Mus musculus [7]): Partial stimulant; Inhibition (Rattus norvegicus): 78% |
|  | 16.1 | 35 | Br.COc1cccc([C@@H]2CN3CCC[C@H]3c3ccccc32)c1 | > 60 | > 60 | behavior (Mus musculus [7]): Weak |
|  |  | 7 | FC(F)(F)c1ccc([C@@H]2CN3CCC[C@H]3c3ccccc32)cc1 |  |  | inhibition [10]: -1%; inhibition [11]: 15% |
|  |  | 14 | Br.Fc1c(F)c(F)c([C@@H]2CN3CCC[C@@H]3c3ccccc32)c(F)c1F |  |  | Inhibition (Rattus norvegicus): 42%; inhibition [8]: 2% |
|  |  | -3 | COc1ccccc1[C@@H]1CN2CCC[C@H]2c2ccccc21 |  |  | Inhibition (Rattus norvegicus): 65%; inhibition [8]: -2% |
| 44.8 | 15.1 |  | Br.Oc1cccc([C@@H]2CN3CCC[C@H]3c3ccccc32)c1 | 3.1 | > 30 | behavior (Mus musculus [3]): Stimulant |
|  |  | 0 | Br.Fc1c(F)c(F)c([C@@H]2CN3CCC[C@H]3c3ccccc32)c(F)c1F |  |  | Inhibition (Rattus norvegicus): 12%; inhibition [8]: 4% |
| 7690 | 2570 |  | FC(F)(F)c1cccc([C@@H]2CN3CCC[C@@H]3c3ccccc32)c1 (stereo in doubt; (-)-37b) |  |  | Ki [6]: 30 nM |
| 10.1 | 0.85 |  | Br.Oc1cccc([C@@H]2CN3CCC[C@@H]3c3ccccc32)c1 | 0.11 | > 10 | behavior (Mus musculus [3]): Significant stimulant |
| 0.86 | 0.2 |  | Br.Nc1ccc([C@@H]2CN3CCC[C@@H]3c3ccccc32)cc1 | ~0.01 | ~0.02 | behavior (Mus musculus [3]): Significant stimulant |
